Reference: ChEMBL document CHEMBL2069305, “Discovery and optimization of a series of liver X receptor antagonists” (Bioorg Med Chem Lett, 2012)
pIC50: −log10 of the molar value.

Assays:
[1] = Metabolic stability in rat liver microsomes assessed as compound remaining at 1 uM after 30 mins; type: ADME, Microsome; conditions: read-out: Stability
[2] = Clearance in Sprague-Dawley rat at 0.5 mg/kg, iv; type: ADME, organism-based; set-up: dose 0.5 mg/kg, route intravenous; conditions: in vivo
How it was run: (§1)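 Single intravenous dose of 0.5 mg/kg in rats; three animals per study.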

[3] = Mean residence time in Sprague-Dawley rat at 0.5 mg/kg, iv; type: ADME, organism-based; set-up: dose 0.5 mg/kg, route intravenous; conditions: in vivo; how it was run: as §1
[4] = Volume of distribution at steady state in Sprague-Dawley rat at 0.5 mg/kg, iv; type: ADME, organism-based; set-up: dose 0.5 mg/kg, route intravenous; conditions: in vivo, read-out: Vdss; how it was run: as §1
[5] = Oral bioavailability in Sprague-Dawley rat at 5 mg/kg; type: ADME, organism-based; conditions: in vivo
How it was run: (§2)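 Male Sprague–Dawley rats given a single oral dose of 5 mg/kg; three animals per study.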

[6] = AUC in Sprague-Dawley rat at 5 mg/kg, po; type: ADME, organism-based; set-up: dose 5 mg/kg, route oral; conditions: plasma; how it was run: as §2
[7] = target: T1, Oxysterols receptor LXR-beta (Homo sapiens, UniProt P55055); assay: Displacement of [3H]N-(4-(1,1,1,3,3,3-hexafluoro-2-hydroxypropan-2-yl)phenyl)-N-methylbenzenesulfonamide from GST-tagged LXRbeta ligand binding domain after 1 hr by scintillation proximity assay
T1 sequence (P55055 whole entry): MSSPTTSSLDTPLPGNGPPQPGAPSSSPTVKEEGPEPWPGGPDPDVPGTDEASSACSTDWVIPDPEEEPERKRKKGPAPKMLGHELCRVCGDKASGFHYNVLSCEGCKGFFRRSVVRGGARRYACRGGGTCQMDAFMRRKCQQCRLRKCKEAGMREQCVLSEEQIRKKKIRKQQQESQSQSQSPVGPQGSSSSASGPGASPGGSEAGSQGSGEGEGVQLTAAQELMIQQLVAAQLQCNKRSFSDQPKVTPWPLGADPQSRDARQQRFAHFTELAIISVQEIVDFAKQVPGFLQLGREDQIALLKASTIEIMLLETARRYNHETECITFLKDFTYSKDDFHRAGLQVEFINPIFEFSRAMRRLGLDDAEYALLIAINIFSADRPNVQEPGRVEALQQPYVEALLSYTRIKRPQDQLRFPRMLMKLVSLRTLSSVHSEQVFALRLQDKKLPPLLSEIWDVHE

[8] = target: T1, Oxysterols receptor LXR-beta; assay: Antagonist activity at LXRbeta ligand binding domain expressed in HEK293 cells coexpressing GAL4 assessed as decrease in […]N-(4-(1,1,1,3,3,3-hexafluoro-2-hydroxypropan-2-yl)phenyl)-N-methylbenzenesulfonamide-induced activity after 20 hrs by luciferase reporter gene assay; type: cell-based
HEK293 = assay: Cytotoxicity against human HEK293 cells; type: cell-based
[9] = AUC in Sprague-Dawley rat at 0.5 mg/kg, iv; type: ADME, organism-based; set-up: dose 0.5 mg/kg, route intravenous; conditions: plasma; how it was run: as §1
Liver microsomes [10] = assay: Drug metabolism in rat liver microsomes assessed as isobutyl-hydroxylation; type: ADME, Microsome
Liver microsomes [11] = assay: Drug metabolism in rat liver microsomes assessed as oxidative cleavage of isobutyl group; type: ADME, Microsome

Compound: CS(=O)(=O)c1ccc(C#CC(O)(c2ccc(N(CC3CCCC3)S(=O)(=O)c3ccccc3)cc2)C(F)(F)F)cc1 (stereo unspecified)
- remaining at 0.5 h, 1 µM [1]: < 5%

Compound: CC(C)(C)CN(c1ccc(C(O)(C#Cc2ccc(S(C)(=O)=O)cc2)C(F)(F)F)cc1)S(=O)(=O)c1ccccc1 (stereo unspecified)
- remaining at 0.5 h, 1 µM [1]: 36%

Compound: CS(=O)(=O)c1ccc(C#CC(O)(c2ccc(N(CC3CC3)S(=O)(=O)c3ccccc3)cc2)C(F)(F)F)cc1 (stereo unspecified)
- clearance [2]: 18.3 mL/min/kg
- MRT [3]: 2.2 h
- Vd [4]: 2.3 L/kg
- bioavailability [5]: 31%
- AUC [6]: 1380 ng·h/mL
- remaining at 0.5 h, 1 µM [1]: > 95%

Compound: CN(c1ccc(C(C)(O)C(F)(F)F)cc1)S(=O)(=O)c1ccccc1 (stereo unspecified)
- pIC50 [7]: < 5.00

Compound: CN(c1ccc(C(O)C(F)(F)F)cc1)S(=O)(=O)c1ccccc1 (stereo unspecified)
- pIC50 [7]: < 5.00

Compound: CC(C)CN(c1ccc(C(O)(C#Cc2ccc(S(=O)(=O)c3ccccc3)cc2)C(F)(F)F)cc1)S(=O)(=O)c1cccc(C#N)c1 (stereo unspecified)
- pIC50 [7]: < 5.00
- pIC50 [8]: < 5.00

Compound: CC(C)CC#CC(O)(c1ccc(N(C)S(=O)(=O)c2ccccc2)cc1)C(F)(F)F (stereo unspecified)
- pIC50 [7]: < 4.52

Compound: CN(c1ccc(C(O)(c2nnn[nH]2)C(F)(F)F)cc1)S(=O)(=O)c1ccccc1 (stereo unspecified)
- pIC50 [7]: < 5.00

Compound: CN(c1ccc(C(O)(c2nnc[nH]2)C(F)(F)F)cc1)S(=O)(=O)c1ccccc1 (stereo unspecified)
- pIC50 [7]: < 5.00

Compound: CS(=O)(=O)c1ccc(C#CC(O)(c2ccc(N(CCC(F)(F)F)S(=O)(=O)c3ccccc3)cc2)C(F)(F)F)cc1 (stereo unspecified)
- remaining at 0.5 h, 1 µM [1]: 42%

Compound: CN(c1ccc(C(O)(Cc2ccccc2)C(F)(F)F)cc1)S(=O)(=O)c1ccccc1 (stereo unspecified)
- pIC50 [7]: < 5.00

Compound: CS(=O)(=O)c1ccc(C#CC(O)(c2ccc(N(CC3CCC3)S(=O)(=O)c3ccccc3)cc2)C(F)(F)F)cc1 (stereo unspecified)
- remaining at 0.5 h, 1 µM [1]: < 5%

Compound: CS(=O)(=O)c1ccc(C#CC(O)(c2ccc(N(CC(F)(F)F)S(=O)(=O)c3ccccc3)cc2)C(F)(F)F)cc1 (stereo unspecified)
- remaining at 0.5 h, 1 µM [1]: 85%

Compound: CC(C)CN(c1ccc(C(O)(C#Cc2ccc(S(C)(=O)=O)cc2)C(F)(F)F)cc1)S(=O)(=O)c1ccccc1 (stereo unspecified)
- Activity (HEK293): Non-toxic
- clearance [2]: 80 mL/min/kg
- MRT [3]: 1.3 h
- Vd [4]: 4.4 L/kg
- AUC [9]: 102 ng·h/mL
- Drug metabolism (Liver microsomes [10]): Active
- Drug metabolism (Liver microsomes [11]): Active
- bioavailability [5]: 9%
- AUC [6]: 86 ng·h/mL
- remaining at 0.5 h, 1 µM [1]: < 5%

Compound: CC(C)CN(c1ccc(C(O)(C#Cc2ccc(S(C)(=O)=O)cc2)C(F)(F)F)cc1)S(=O)(=O)c1cccc(C#N)c1 (stereo unspecified)
- Activity (HEK293): Non-toxic

Compound: CN(c1ccc(C(O)(c2ncc[nH]2)C(F)(F)F)cc1)S(=O)(=O)c1ccccc1 (stereo unspecified)
- pIC50 [7]: < 5.00
